From ChEMBL document CHEMBL2390856, “Carbon-11 N-methyl alkylation of L-368,899 and in vivo PET imaging investigations for neural oxytocin receptors” (Bioorg Med Chem Lett, 2013)
Blank lines part the entries; values can stand above or below the compound they belong to.

Experiments:
[1] = Oral bioavailability in rat; type: ADME, organism-based; details: in vivo
Vasopressin V1a receptor [2] = target: Vasopressin V1a receptor (Rattus norvegicus, UniProt P30560); experiment: Inhibition of rat liver V1a receptor
[3] = Oral bioavailability in dog; type: ADME, organism-based, Canis lupus familiaris; details: in vivo
Vasopressin V2 receptor [4] = target: Vasopressin V2 receptor (Rattus norvegicus, UniProt Q00788); experiment: Inhibition of rat kidney V2 receptor
Oxytocin receptor [5] = target: T1, Oxytocin receptor (Rattus norvegicus, UniProt P70536); experiment: Inhibition of rat uterus OT receptor
T1 sequence (P70536 whole entry): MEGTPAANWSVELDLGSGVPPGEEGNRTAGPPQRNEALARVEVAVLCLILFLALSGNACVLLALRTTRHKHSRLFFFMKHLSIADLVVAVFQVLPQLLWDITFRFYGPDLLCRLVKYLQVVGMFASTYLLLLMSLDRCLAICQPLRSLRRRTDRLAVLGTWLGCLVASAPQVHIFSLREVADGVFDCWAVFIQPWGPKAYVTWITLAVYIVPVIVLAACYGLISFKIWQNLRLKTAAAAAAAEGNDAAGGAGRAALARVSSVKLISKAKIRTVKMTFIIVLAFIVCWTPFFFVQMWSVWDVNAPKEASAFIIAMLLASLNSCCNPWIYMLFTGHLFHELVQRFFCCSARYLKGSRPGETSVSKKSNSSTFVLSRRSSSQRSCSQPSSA

Vasopressin V2 receptor [6] = target: Vasopressin V2 receptor (Homo sapiens, UniProt P30518); experiment: Binding affinity to human V2 receptor
Procedure, shortened: (§1)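 Ki values in nM from human receptor binding assays run by the NIMH Psychoactive Drug Screening Program.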

Vasopressin V1b receptor = target: T2, Vasopressin V1b receptor (Homo sapiens, UniProt P47901); experiment: Binding affinity to V1B receptor (unknown origin); procedure, shortened: as §1
T2 sequence (P47901 whole entry): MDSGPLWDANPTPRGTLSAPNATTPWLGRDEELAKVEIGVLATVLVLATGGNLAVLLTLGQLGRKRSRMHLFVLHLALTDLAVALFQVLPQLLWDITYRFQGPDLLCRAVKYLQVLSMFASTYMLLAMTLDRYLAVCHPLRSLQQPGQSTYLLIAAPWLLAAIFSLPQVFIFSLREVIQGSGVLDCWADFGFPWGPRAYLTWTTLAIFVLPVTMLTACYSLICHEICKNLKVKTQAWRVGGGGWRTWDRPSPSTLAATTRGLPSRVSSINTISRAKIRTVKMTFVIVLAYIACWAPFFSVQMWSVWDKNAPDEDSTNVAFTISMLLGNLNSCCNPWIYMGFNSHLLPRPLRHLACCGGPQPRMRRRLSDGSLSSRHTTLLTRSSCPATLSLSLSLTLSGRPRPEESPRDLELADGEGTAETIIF

Vasopressin V1a receptor [7] = target: Vasopressin V1a receptor (Homo sapiens, UniProt P37288); experiment: Binding affinity to human liver V1A receptor
Oxytocin receptor [8] = target: T3, Oxytocin receptor (Homo sapiens, UniProt P30559); experiment: Binding affinity to human OT receptor; procedure, shortened: as §1
T3 sequence (P30559 whole entry): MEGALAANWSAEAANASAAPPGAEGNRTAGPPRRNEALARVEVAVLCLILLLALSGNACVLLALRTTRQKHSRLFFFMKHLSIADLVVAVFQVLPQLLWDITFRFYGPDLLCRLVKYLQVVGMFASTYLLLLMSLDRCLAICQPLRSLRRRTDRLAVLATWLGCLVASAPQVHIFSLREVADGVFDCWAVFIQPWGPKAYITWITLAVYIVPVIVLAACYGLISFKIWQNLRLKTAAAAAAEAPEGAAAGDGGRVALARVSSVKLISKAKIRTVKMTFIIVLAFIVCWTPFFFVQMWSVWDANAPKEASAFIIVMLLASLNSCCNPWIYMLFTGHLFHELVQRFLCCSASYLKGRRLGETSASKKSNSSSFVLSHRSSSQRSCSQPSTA

Brain [9] = experiment: Drug uptake in Sprague-Dawley rat brain at 500 uCi after 10 mins by PET imaging analysis; type: ADME, tissue-based; details: in vivo
[10] = Drug uptake in Sprague-Dawley rat pituitary gland at 500 uCi by PET imaging analysis in presence of ornithine vasotocin; type: ADME; details: in vivo
Procedure, shortened: (§2)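 Estradiol benzoate-primed Sprague-Dawley rats (10–12 μg sc in sesame oil, daily for 3 days). The peptide OT antagonist ornithine vasotocin (5 mg/kg) was injected 10 min before the radiotracer to block peripheral receptors. 500 μCi of tracer was injected 30 s into a 45 min emission scan.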

[11] = Drug uptake in Sprague-Dawley rat dorsal caudate nucleus at 500 uCi after 10 mins by PET imaging analysis; type: ADME, tissue-based; details: in vivo
Hypothalamus = experiment: Drug uptake in Sprague-Dawley rat hypothalamus at 500 uCi after 10 mins by PET imaging analysis; type: ADME, tissue-based; details: in vivo
Brain [12] = experiment: Drug uptake in cynomolgus monkey brain at 8.3 mCi, iv after 2 hrs by PET imaging analysis; type: ADME, organism-based, Macaca fascicularis; details: in vivo
Procedure, shortened: (§3)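 One male cynomolgus monkey (8.91 kg) given an 8.3 mCi iv bolus of radiotracer. PET scan for 2 h from injection, with images summed. Time-activity curves were derived for choroid plexus, muscle and whole brain.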

Muscle tissue = experiment: Drug uptake in Sprague-Dawley rat muscle at 500 uCi by PET imaging analysis in presence of ornithine vasotocin; type: ADME, tissue-based; details: in vivo; procedure, shortened: as §2
[13] = Drug uptake in cynomolgus monkey muscle at 8.3 mCi, iv after 2 hrs by PET imaging analysis; type: ADME, organism-based, Macaca fascicularis, Muscle tissue; details: in vivo; procedure, shortened: as §3
[14] = Lipophilicity, log P of the compound at pH 7.4; type: physicochemical; details: buffer
[15] = Drug uptake in cynomolgus monkey choroid plexus at 8.3 mCi, iv after 2 hrs by PET imaging analysis; type: ADME, organism-based, Macaca fascicularis; details: in vivo; procedure, shortened: as §3
[16] = Drug uptake in Sprague-Dawley rat pituitary gland at 500 uCi by PET imaging analysis; type: ADME, tissue-based; details: in vivo
Brain [17] = experiment: Drug uptake in Sprague-Dawley rat brain at 500 uCi by PET imaging analysis; type: ADME, tissue-based; details: in vivo
[18] = Drug uptake in Sprague-Dawley rat amygdala at 500 uCi after 10 mins by PET imaging analysis; type: ADME, tissue-based; details: in vivo

Chain of Vasopressin V1a receptor (Rattus norvegicus, UniProt P30560) (P30560 whole entry): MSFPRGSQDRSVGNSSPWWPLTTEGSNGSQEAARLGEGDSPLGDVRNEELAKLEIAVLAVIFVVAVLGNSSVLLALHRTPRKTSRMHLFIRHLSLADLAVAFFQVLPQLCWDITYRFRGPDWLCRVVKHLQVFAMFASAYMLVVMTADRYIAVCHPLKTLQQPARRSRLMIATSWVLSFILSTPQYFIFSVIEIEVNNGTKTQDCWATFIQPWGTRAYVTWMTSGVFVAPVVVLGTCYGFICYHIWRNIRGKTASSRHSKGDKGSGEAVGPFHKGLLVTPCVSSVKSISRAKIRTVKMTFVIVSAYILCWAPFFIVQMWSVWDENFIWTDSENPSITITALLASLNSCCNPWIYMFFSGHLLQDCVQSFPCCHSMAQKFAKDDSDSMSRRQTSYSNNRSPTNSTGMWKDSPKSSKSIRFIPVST
Chain of Vasopressin V2 receptor (Rattus norvegicus, UniProt Q00788) (Q00788 whole entry): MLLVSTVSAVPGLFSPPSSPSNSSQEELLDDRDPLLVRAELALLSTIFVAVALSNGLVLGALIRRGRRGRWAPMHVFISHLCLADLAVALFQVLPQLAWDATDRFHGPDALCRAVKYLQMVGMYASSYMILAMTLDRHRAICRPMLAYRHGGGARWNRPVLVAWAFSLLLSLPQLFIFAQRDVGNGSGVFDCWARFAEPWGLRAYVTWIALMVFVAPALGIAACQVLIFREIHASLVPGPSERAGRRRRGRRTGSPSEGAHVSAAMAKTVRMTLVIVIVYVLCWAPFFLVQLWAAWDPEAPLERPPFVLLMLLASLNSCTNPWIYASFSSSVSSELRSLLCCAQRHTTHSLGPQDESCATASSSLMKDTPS
Chain of Vasopressin V2 receptor (Homo sapiens, UniProt P30518) (P30518 whole entry): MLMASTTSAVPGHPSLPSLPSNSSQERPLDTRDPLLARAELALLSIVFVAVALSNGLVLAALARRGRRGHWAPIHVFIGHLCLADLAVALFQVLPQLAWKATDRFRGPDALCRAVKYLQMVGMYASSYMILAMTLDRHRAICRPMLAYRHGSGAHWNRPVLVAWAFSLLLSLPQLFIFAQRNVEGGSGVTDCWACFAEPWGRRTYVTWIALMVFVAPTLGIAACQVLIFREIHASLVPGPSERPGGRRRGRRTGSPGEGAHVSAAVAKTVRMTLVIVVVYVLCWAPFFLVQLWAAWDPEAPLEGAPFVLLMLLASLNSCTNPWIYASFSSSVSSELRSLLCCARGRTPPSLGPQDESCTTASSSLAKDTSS
Chain of Vasopressin V1a receptor (Homo sapiens, UniProt P37288) (P37288 whole entry): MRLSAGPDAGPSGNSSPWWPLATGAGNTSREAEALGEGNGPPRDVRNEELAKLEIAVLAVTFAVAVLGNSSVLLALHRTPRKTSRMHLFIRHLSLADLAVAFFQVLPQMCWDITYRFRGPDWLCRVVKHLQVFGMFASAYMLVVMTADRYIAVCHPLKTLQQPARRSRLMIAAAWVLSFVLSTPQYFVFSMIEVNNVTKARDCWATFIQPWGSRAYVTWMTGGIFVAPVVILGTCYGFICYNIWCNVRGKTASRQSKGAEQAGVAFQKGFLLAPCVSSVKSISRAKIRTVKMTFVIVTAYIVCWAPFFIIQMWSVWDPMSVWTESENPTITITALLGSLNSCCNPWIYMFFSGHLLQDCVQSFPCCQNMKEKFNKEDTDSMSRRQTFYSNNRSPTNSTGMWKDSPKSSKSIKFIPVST

bioavailability [1]: 17% | IC50 (Vasopressin V1a receptor [2]): 370 nM | bioavailability [3]: 17% | IC50 (Vasopressin V2 receptor [4]): 570 nM | IC50 (Oxytocin receptor [5]): 8.9 nM
Structure (SMILES): Cc1ccccc1N1CCN(S(=O)(=O)C[C@]23CC[C@H](C[C@@H]2NC(=O)[C@@H](N)CCS(C)(=O)=O)C3(C)C)CC1

IC50 (Vasopressin V1a receptor [2]): 320 nM | IC50 (Vasopressin V2 receptor [4]): 350 nM | Ki (Vasopressin V2 receptor [6]): 181 nM | IC50 (Oxytocin receptor [5]): 9.2 nM | Ki (Vasopressin V1b receptor): 1300 nM | Ki (Vasopressin V1a receptor [7]): 620 nM | Ki (Oxytocin receptor [8]): 5.2 nM
Structure (SMILES): CN[C@@H](CCS(C)(=O)=O)C(=O)N[C@H]1C[C@H]2CC[C@]1(CS(=O)(=O)N1CCN(c3ccccc3C)CC1)C2(C)C

Drug uptake (Brain [9]): Active | Drug uptake [10]: Active | Drug uptake [11]: Active | Drug uptake (Hypothalamus): Active | Drug uptake (Brain [12]): Not Active | Drug uptake (Muscle tissue): Active | Drug uptake [13]: Active | logD [14]: 2.62 | Drug uptake [15]: Active | Drug uptake [16]: Active | Drug uptake (Brain [17]): Active | Drug uptake [18]: Active
Structure (SMILES): Cc1ccccc1N1CCN(S(=O)(=O)C[C@]23CC[C@H](C[C@@H]2NC(=O)[C@H](CCS(C)(=O)=O)N[11CH3])C3(C)C)CC1
